Test results taken from ChEMBL document CHEMBL1144782, “Isoindolo[2,1-a]quinoxaline derivatives, novel potent antitumor agents with dual inhibition of tubulin polymerization and topoisomerase I” (2008).

Key:
786-0 = experiment: Antitumor activity against human 786-0 cells; type: functional
In short: (§1)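 Run by the NCI in its in vitro disease-oriented screen of about 60 human tumour cell lines. For each line it reports pGI50 (50% net growth inhibition), pTGI (total growth inhibition) and pLC50 (50% net cell death), each as –log molar concentration. Where an effect was not reached within the tested range, the highest tested concentration was used.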

SNB-19 = experiment: Antitumor activity against human SNB19 cells; type: functional; in short: as §1
SF-295 = experiment: Antitumor activity against human SF295 cells; type: functional; in short: as §1
RXF 393 = experiment: Antitumor activity against human RXF393 cells; type: functional; in short: as §1
Hs-578T = experiment: Antitumor activity against human HS578T cells; type: functional; in short: as §1
CCRF-CEM [1] = experiment: Resistance index, Ratio of GI50 for human vinblastine-resistant CEM cells to GI50 for human CEM cells; type: functional
A498 = experiment: Antitumor activity against human A498 cells; type: functional; in short: as §1
MCF7 [2] = experiment: Antitumor activity against human MCF7 cells; type: functional; in short: as §1
[3] = Antitumor activity against human NCI-H322 cells; type: functional; in short: as §1
MCF7 [4] = experiment: Resistance index, Ratio of GI50 for human multidrug-resistant MCF7 cells to GI50 for human MCF7 cells; type: functional
In short: (§2)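 Growth inhibition by MTT after 72 h incubation. Resistant sublines: LoVoDoxo and MCF-7 MDR were kept in 0.1 µg/mL doxorubicin; CEMVbl-100 was selected against vinblastine. GI50 given as mean ± SEM of three independent experiments. Resistance index is resistant-line GI50 over parental GI50.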

OVCAR-4 = experiment: Antitumor activity against human OVCAR4 cells; type: functional; in short: as §1
A549 = experiment: Antitumor activity against human A549 cells; type: functional; in short: as §1
SK-OV-3 = experiment: Antitumor activity against human SKOV3 cells; type: functional; in short: as §1
SN12C = experiment: Antitumor activity against human SN12C cells; type: functional; in short: as §1
OVCAR-3 = experiment: Antitumor activity against human OVCAR-3 cells; type: functional; in short: as §1
[5] = Antitumor activity against human […] cells; type: functional; in short: as §1
SF-268 [6] = experiment: Cell viability against human SF268 cells at 10 uM; type: functional
CCRF-CEM [7] = experiment: Antitumor activity against human CCRF-CEM cells; type: functional; in short: as §1
ACHN = experiment: Antitumor activity against human ACHN cells; type: functional; in short: as §1
OVCAR-5 = experiment: Antitumor activity against human OVCAR5 cells; type: functional; in short: as §1
IGROV-1 = experiment: Antitumor activity against human IGROV1 cells; type: functional; in short: as §1
CAKI-1 = experiment: Antitumor activity against human CAKI1 cells; type: functional; in short: as §1
OVCAR-8 = experiment: Antitumor activity against human OVCAR8 cells; type: functional; in short: as §1
MCF7 [8] = experiment: Growth inhibition of human MCF7 cells after 72 hrs by MTT assay; type: functional; conditions: MCF7, 72 h; in short: as §2
NCI-H226 = experiment: Antitumor activity against human NCI-H226 cells; type: functional; in short: as §1
HT-29 = experiment: Antitumor activity against human HT29 cells; type: functional; in short: as §1
NCI-H460 = experiment: Antitumor activity against human NCI-H460 cells; type: functional; in short: as §1
SK-MEL-2 = experiment: Antitumor activity against human SKMEL2 cells; type: functional; in short: as §1
SK-MEL-28 = experiment: Antitumor activity against human SKMEL28 cells; type: functional; in short: as §1
SF-539 = experiment: Antitumor activity against human SF539 cells; type: functional; in short: as §1
SF-268 [9] = experiment: Antitumor activity against human SF268 cells; type: functional; in short: as §1
SW-620 = experiment: Antitumor activity against human SW620 cells; type: functional
In short: (§3)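 NCI 60-cell-line screen. Parameters were GI50 (50% net growth inhibition), TGI and LC50, each reported as –log molar concentration. Where an effect was not reached within the tested range, the highest tested concentration was used in the calculation.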

SNB-75 = experiment: Antitumor activity against human SNB75 cells; type: functional; conditions: Homo sapiens, SNB-75; in short: as §1
UACC-62 = experiment: Antitumor activity against human UACC62 cells; type: functional; in short: as §3
HOP-62 = experiment: Antitumor activity against human HOP62 cells; type: functional; in short: as §1
Tubulin (Sus scrofa) = Tubulin (Sus scrofa) (UniProt P02554+P02550); experiment: Inhibition of pig brain tubulin polymerization
NCI-H522 = experiment: Antitumor activity against human NCI-H522 cells; type: functional; in short: as §1
UACC-257 = experiment: Antitumor activity against human UACC257 cells; type: functional; in short: as §3
RPMI-8226 = experiment: Antitumor activity against human RPMI8226 cells; type: functional; in short: as §1
MCF7 [10] = experiment: Growth inhibition of human multidrug-resistant MCF7 cells after 72 hrs by MTT assay; type: functional; conditions: MCF7, 72 h; in short: as §2
TK-10 = experiment: Antitumor activity against human TK10 cells; type: functional; in short: as §3
[11] = read-out: Log LC50 (the source's name) (converted)

Sequence of Tubulin (Sus scrofa) (P02550 whole entry, looked up): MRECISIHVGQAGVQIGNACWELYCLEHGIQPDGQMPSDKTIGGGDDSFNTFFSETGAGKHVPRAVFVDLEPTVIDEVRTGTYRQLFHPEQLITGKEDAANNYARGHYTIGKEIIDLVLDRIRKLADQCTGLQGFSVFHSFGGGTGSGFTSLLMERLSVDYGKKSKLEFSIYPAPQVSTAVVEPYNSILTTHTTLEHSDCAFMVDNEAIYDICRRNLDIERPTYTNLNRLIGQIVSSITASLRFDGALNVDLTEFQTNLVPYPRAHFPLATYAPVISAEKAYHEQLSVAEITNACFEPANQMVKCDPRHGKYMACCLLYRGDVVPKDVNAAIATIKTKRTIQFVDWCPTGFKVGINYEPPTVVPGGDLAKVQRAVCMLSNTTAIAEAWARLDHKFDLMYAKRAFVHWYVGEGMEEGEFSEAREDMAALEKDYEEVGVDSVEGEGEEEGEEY
Sequence of Tubulin (Sus scrofa) (P02554 whole entry, looked up): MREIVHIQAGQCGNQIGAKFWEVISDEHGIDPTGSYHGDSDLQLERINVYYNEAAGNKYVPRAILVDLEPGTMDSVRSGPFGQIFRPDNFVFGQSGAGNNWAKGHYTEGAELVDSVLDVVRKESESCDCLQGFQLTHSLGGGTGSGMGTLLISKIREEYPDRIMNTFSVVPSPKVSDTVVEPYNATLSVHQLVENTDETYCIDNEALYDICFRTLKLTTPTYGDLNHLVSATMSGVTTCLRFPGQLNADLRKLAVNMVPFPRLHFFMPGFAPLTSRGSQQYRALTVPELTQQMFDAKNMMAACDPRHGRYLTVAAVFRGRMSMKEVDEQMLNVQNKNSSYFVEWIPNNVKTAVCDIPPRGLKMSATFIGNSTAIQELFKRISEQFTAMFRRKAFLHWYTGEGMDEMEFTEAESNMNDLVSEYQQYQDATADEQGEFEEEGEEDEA

Cc1cccc2c1[nH]c(=O)c1c3ccccc3cn21
GI50 (786-0): 5.89 µM | CC50 (786-0; [11]): > 100 µM | TGI (786-0; read-out: pTGI (converted)): 32.4 µM | GI50 (SNB-19): 15.5 µM | CC50 (SNB-19; [11]): > 100 µM | TGI (SNB-19; read-out: pTGI (converted)): 47.9 µM | GI50 (SF-295): 2.63 µM | CC50 (SF-295; [11]): > 100 µM | TGI (SF-295; read-out: pTGI (converted)): 25.1 µM | GI50 (RXF 393): 9.12 µM | CC50 (RXF 393; [11]): > 100 µM | TGI (RXF 393; read-out: pTGI (converted)): 38 µM | GI50 (Hs-578T): 21.9 µM | CC50 (Hs-578T; [11]): > 100 µM | TGI (Hs-578T; read-out: pTGI (converted)): 64.6 µM | RatioGI50 (CCRF-CEM [1]): 1.04 | GI50 (A498): 16.2 µM | CC50 (A498; [11]): > 100 µM | TGI (A498; read-out: pTGI (converted)): 41.7 µM | GI50 (MCF7 [2]): < 0.01 µM | LC50 (50% net cell kill) (MCF7 [2]): 39.8 µM | TGI (MCF7 [2]; read-out: pTGI (converted)): 12.6 µM | GI50 [3]: 13.5 µM | LC50 (50% net cell death) [3]: > 100 µM | TGI ([3]; read-out: pTGI (converted)): 45.7 µM | RatioGI50 (MCF7 [4]): 2.2 | GI50 (OVCAR-4): 6.76 µM | LC50 (50% net cell kill) (OVCAR-4): > 100 µM | TGI (OVCAR-4; read-out: pTGI (converted)): > 100 µM | GI50 (A549): 5.01 µM | CC50 (A549; [11]): > 100 µM | TGI (A549; read-out: pTGI (converted)): > 100 µM | GI50 (SK-OV-3): 27.5 µM | LC50 (50% net cell kill) (SK-OV-3): > 100 µM | TGI (SK-OV-3; read-out: pTGI (converted)): > 100 µM | GI50 (SN12C): 1.82 µM | LC50 (SN12C): > 100 µM | TGI (SN12C; read-out: pTGI (converted)): 19.1 µM | GI50 (OVCAR-3): 4.79 µM | LC50 (50% net cell death) (OVCAR-3): > 100 µM | TGI (OVCAR-3; read-out: pTGI (converted)): 28.2 µM | GI50 [5]: 2.4 µM | LC50 [5]: > 100 µM | TGI ([5]; read-out: pTGI (converted)): 17.4 µM | Activity (SF-268 [6]): 55% | GI50 (CCRF-CEM [7]): 1.2 µM | LC50 (CCRF-CEM [7]): 74.1 µM | TGI (CCRF-CEM [7]; read-out: pTGI (converted)): 12.6 µM | GI50 (ACHN): 4.07 µM | LC50 (50% net cell kill) (ACHN): > 100 µM | TGI (ACHN; read-out: pTGI (converted)): 22.4 µM | GI50 (OVCAR-5): 17.8 µM | LC50 (50% net cell death) (OVCAR-5): > 100 µM | TGI (OVCAR-5; read-out: pTGI (converted)): 66.1 µM | GI50 (IGROV-1): 3.72 µM | CC50 (IGROV-1; [11]): > 100 µM | TGI (IGROV-1; read-out: pTGI (converted)): > 100 µM | GI50 (CAKI-1): 2.19 µM | LC50 (CAKI-1): > 100 µM | TGI (CAKI-1; read-out: pTGI (converted)): 8.71 µM | GI50 (OVCAR-8): 3.55 µM | LC50 (50% net cell death) (OVCAR-8): > 100 µM | TGI (OVCAR-8; read-out: pTGI (converted)): > 100 µM | GI50 (MCF7 [8]): 3.7 µM | GI50 (NCI-H226): 3.24 µM | LC50 (50% net cell kill) (NCI-H226): > 100 µM | TGI (NCI-H226; read-out: pTGI (converted)): 27.5 µM | GI50 (HT-29): 2.19 µM | LC50 (HT-29): 36.3 µM | TGI (HT-29; read-out: pTGI (converted)): 13.2 µM | GI50 (NCI-H460): 1.91 µM | CC50 (NCI-H460; [11]): 31.6 µM | TGI (NCI-H460; read-out: pTGI (converted)): 10 µM | GI50 (SK-MEL-2): 14.5 µM | LC50 (SK-MEL-2): > 100 µM | TGI (SK-MEL-2; read-out: pTGI (converted)): > 100 µM | GI50 (SK-MEL-28): 6.92 µM | CC50 (SK-MEL-28; [11]): > 100 µM | TGI (SK-MEL-28; read-out: pTGI (converted)): > 100 µM | GI50 (SF-539): 3.89 µM | LC50 (50% net cell kill) (SF-539): 40.7 µM | TGI (SF-539; read-out: pTGI (converted)): 15.8 µM | GI50 (SF-268 [9]): 3.02 µM | CC50 (SF-268 [9]; [11]): 75.9 µM | TGI (SF-268 [9]; read-out: pTGI (converted)): 8.51 µM | GI50 (SW-620): 5.75 µM | CC50 (SW-620; [11]): 42.7 µM | TGI (SW-620; read-out: pTGI (converted)): 17.8 µM | GI50 (SNB-75): 30.9 µM | LC50 (SNB-75): > 100 µM | TGI (SNB-75; read-out: pTGI (converted)): > 100 µM | GI50 (UACC-62): 6.92 µM | LC50 (UACC-62): 95.5 µM | TGI (UACC-62; read-out: pTGI (converted)): 28.2 µM | GI50 (HOP-62): 3.55 µM | LC50 (50% net cell death) (HOP-62): 51.3 µM | TGI (HOP-62; read-out: pTGI (converted)): 15.1 µM | Activity (Tubulin (Sus scrofa)): > 10 µM | GI50 (NCI-H522): 6.46 µM | CC50 (NCI-H522; [11]): > 100 µM | TGI (NCI-H522; read-out: pTGI (converted)): 64.6 µM | GI50 (UACC-257): 16.6 µM | LC50 (UACC-257): > 100 µM | TGI (UACC-257; read-out: pTGI (converted)): 93.3 µM | GI50 (RPMI-8226): 2 µM | CC50 (RPMI-8226; [11]): 60.3 µM | TGI (RPMI-8226; read-out: pTGI (converted)): 7.08 µM | GI50 (MCF7 [10]): 8.1 µM | GI50 (TK-10): 26.9 µM | CC50 (TK-10; [11]): > 100 µM | TGI (TK-10; read-out: pTGI (converted)): 87.1 µM
